≈ marks a conversion by molar mass, not a printed value.
Experiments:
Candida parapsilosis [1] = assay: Antifungal activity against Candida parapsilosis ATCC 22019 after 24 hrs by microdilution method; type: functional; conditions: Lodderomyces parapsilosis, ATCC 22019, 24 h
Procedure, shortened: (§1)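 Yeasts held on Sabouraud dextrose agar. MIC by NCCLS M27-A broth microdilution in RPMI 1640 with L-glutamine, buffered with 0.165 M MOPS to pH 7.0. Compounds in DMSO (≤2% final), twofold dilutions 500–0.48. Final inoculum 5 × 10³ ± 0.2 cfu mL⁻¹. Incubated at 35 °C; absorbance at 540 nm read at 24 and 48 h. MIC is 80% growth inhibition versus control; run twice in duplicate.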

Clavispora lusitaniae [2] = assay: Antifungal activity against Candida lusitaniae 2446/I after 48 hrs by microdilution method; type: functional; procedure, shortened: as §1
Aspergillus fumigatus [3] = assay: Antifungal activity against Aspergillus fumigatus 231 after 24 hrs by microdilution method; type: functional; conditions: Aspergillus fumigatus, 231, 24 h
Procedure, shortened: (§2)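 Filamentous strains held on Sabouraud dextrose agar. NCCLS M27-A broth microdilution in RPMI 1640 with L-glutamine and 0.165 M MOPS, pH 7.0. DMSO diluent ≤2% final; twofold dilutions 500–0.48. Inoculum 5 × 10³ ± 0.2 cfu mL⁻¹ final.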

Candida parapsilosis [4] = assay: Antifungal activity against Candida parapsilosis ATCC 22019 after 48 hrs by microdilution method; type: functional; conditions: Lodderomyces parapsilosis, ATCC 22019, 48 h; procedure, shortened: as §1
Candida tropicalis [5] = assay: Antifungal activity against Candida tropicalis 156 after 24 hrs by microdilution method; type: functional; conditions: Candida tropicalis, 156, 24 h; procedure, shortened: as §1
Nakaseomyces glabratus [6] = assay: Antifungal activity against Candida glabrata 20/I after 24 hrs by microdilution method; type: functional; procedure, shortened: as §1
Pichia kudriavzevii [7] = assay: Antifungal activity against Candida krusei ATCC 6258 after 24 hrs by microdilution method; type: functional; conditions: ATCC 6258, 24 h; procedure, shortened: as §1
Lichtheimia corymbifera [8] = assay: Antifungal activity against Absidia corymbifera 272 after 48 hrs by microdilution method; type: functional; conditions: Lichtheimia corymbifera, 272, 48 h; procedure, shortened: as §2
Trichosporon beigelii [9] = assay: Antifungal activity against Trichosporon beigelii 1188 after 24 hrs by microdilution method; type: functional; conditions: Trichosporon beigelii, 1188, 24 h; procedure, shortened: as §1
Trichosporon beigelii [10] = assay: Antifungal activity against Trichosporon beigelii 1188 after 48 hrs by microdilution method; type: functional; conditions: Trichosporon beigelii, 1188, 48 h; procedure, shortened: as §1
Pichia kudriavzevii [11] = assay: Antifungal activity against Candida krusei ATCC 6258 after 48 hrs by microdilution method; type: functional; conditions: ATCC 6258, 48 h; procedure, shortened: as §1
Pichia kudriavzevii [12] = assay: Antifungal activity against Candida krusei E28 after 24 hrs by microdilution method; type: functional; conditions: E28, 24 h; procedure, shortened: as §1
Lichtheimia corymbifera [13] = assay: Antifungal activity against Absidia corymbifera 272 after 24 hrs by microdilution method; type: functional; conditions: Lichtheimia corymbifera, 272, 24 h; procedure, shortened: as §2
Clavispora lusitaniae [14] = assay: Antifungal activity against Candida lusitaniae 2446/I after 24 hrs by microdilution method; type: functional; procedure, shortened: as §1
[15] = test system: Trichophyton mentagrophytes; assay: Antifungal activity against Trichophyton mentagrophytes 445 after 120 hrs by microdilution method; type: functional; conditions: Trichophyton mentagrophytes, 445, 120 h
Procedure, shortened: (§3)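 Dermatophyte held on Sabouraud dextrose agar. M27-A microdilution in MOPS-buffered (0.165 M, pH 7.0) RPMI 1640 with L-glutamine. DMSO ≤2% final; twofold dilutions 500–0.48. Inoculum 5 × 10³ ± 0.2 cfu mL⁻¹ final. Incubated at 35 °C; MIC read visually at 72 and 120 h as 80% inhibition of control growth; determined twice in duplicate.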

Candida albicans [16] = assay: Antifungal activity against Candida albicans ATCC 44859 after 48 hrs by microdilution method; type: functional; conditions: ATCC 44859, 48 h; procedure, shortened: as §1
Pichia kudriavzevii [17] = assay: Antifungal activity against Candida krusei E28 after 48 hrs by microdilution method; type: functional; conditions: E28, 48 h; procedure, shortened: as §1
Aspergillus fumigatus [18] = assay: Antifungal activity against Aspergillus fumigatus 231 after 48 hrs by microdilution method; type: functional; conditions: Aspergillus fumigatus, 231, 48 h; procedure, shortened: as §2
Candida albicans [19] = assay: Antifungal activity against Candida albicans ATCC 44859 after 24 hrs by microdilution method; type: functional; conditions: ATCC 44859, 24 h; procedure, shortened: as §1
CCRF-CEM = assay: Cytostatic activity against human CCRF-CEM cells after 72 hrs by XTT assay; type: functional, cell-based
Procedure, shortened: (§4)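 Leukemia cells (L1210 ATCC CCL 219, CCRF-CEM ATCC CCL 119, HL-60 ATCC CCL 240) grown in 24-well plates in RPMI 1640 with fetal calf serum. Growth assessed 72 h after drug addition. Viability measured by XTT spectrophotometric assay; potency given as IC50.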

L1210 = assay: Cytostatic activity against mouse L1210 cells after 72 hrs by XTT assay; type: functional, cell-based; conditions: l1210; procedure, shortened: as §4
Nakaseomyces glabratus [20] = assay: Antifungal activity against Candida glabrata 20/I after 48 hrs by microdilution method; type: functional; procedure, shortened: as §1
[21] = test system: Trichophyton mentagrophytes; assay: Antifungal activity against Trichophyton mentagrophytes 445 after 72 hrs by microdilution method; type: functional; conditions: Trichophyton mentagrophytes, 445, 72 h; procedure, shortened: as §3
Candida albicans [22] = assay: Antifungal activity against Candida albicans ATCC 90028 after 48 hrs by microdilution method; type: functional; conditions: ATCC 90028, 48 h; procedure, shortened: as §1
HL-60 = assay: Cytostatic activity against human HL60 cells after 72 hrs by XTT assay; type: functional, cell-based; conditions: hl-60; procedure, shortened: as §4
HeLa S3 = assay: Cytostatic activity against human HeLaS3 cells after 48 hrs by XTT assay
Candida tropicalis [23] = assay: Antifungal activity against Candida tropicalis 156 after 48 hrs by microdilution method; type: functional; conditions: Candida tropicalis, 156, 48 h; procedure, shortened: as §1
Candida albicans [24] = assay: Antifungal activity against Candida albicans ATCC 90028 after 24 hrs by microdilution method; type: functional; conditions: ATCC 90028, 24 h; procedure, shortened: as §1
[25] = Chemical stability in DMSO solution at 4.7 mg after 24 hrs in room temperature by HPLC analysis; type: physicochemical
[26] = Chemical stability in tetrahydrofuran solution at 4.7 mg after 24 hrs in room temperature by HPLC analysis; type: physicochemical

Compound | MIC80 (Candida parapsilosis [1]) [µM] | MIC80 (Clavispora lusitaniae [2]) [µM] | MIC80 (Aspergillus fumigatus [3]) [µM] | MIC80 (Candida parapsilosis [4]) [µM] | MIC80 (Candida tropicalis [5]) [µM] | MIC80 (Nakaseomyces glabratus [6]) [µM] | MIC80 (Pichia kudriavzevii [7]) [µM] | MIC80 (Lichtheimia corymbifera [8]) [µM] | MIC80 (Trichosporon beigelii [9]) [µM] | MIC80 (Trichosporon beigelii [10]) [µM] | MIC80 (Pichia kudriavzevii [11]) [µM] | MIC80 (Pichia kudriavzevii [12]) [µM] | MIC80 (Lichtheimia corymbifera [13]) [µM] | MIC80 (Clavispora lusitaniae [14]) [µM] | MIC80 [15] [µM] | MIC80 (Candida albicans [16]) [µM] | MIC80 (Pichia kudriavzevii [17]) [µM] | MIC80 (Aspergillus fumigatus [18]) [µM] | MIC80 (Candida albicans [19]) [µM] | MIC80 (Nakaseomyces glabratus [20]) [µM] | other results
O=C1OCC=C1c1ccc(Br)cc1 | 250 (≈ 59.8 µg/mL) | 500 (≈ 120 µg/mL) | 250 (≈ 59.8 µg/mL) | 500 (≈ 120 µg/mL) | 250 (≈ 59.8 µg/mL) | 500 (≈ 120 µg/mL) | 250 (≈ 59.8 µg/mL) | 500 (≈ 120 µg/mL) | 250 (≈ 59.8 µg/mL) | 500 (≈ 120 µg/mL) | 500 (≈ 120 µg/mL) | 250 (≈ 59.8 µg/mL) | 500 (≈ 120 µg/mL) | 500 (≈ 120 µg/mL) | 250 (≈ 59.8 µg/mL) | 250 (≈ 59.8 µg/mL) | 500 (≈ 120 µg/mL) | 500 (≈ 120 µg/mL) | 250 (≈ 59.8 µg/mL) | 500 (≈ 120 µg/mL) | IC50 (CCRF-CEM; ccrf-cem): Not Active; IC50 (L1210): Not Active; MIC80 [21]: 250 µM (≈ 59.8 µg/mL); MIC80 (Candida albicans [22]): 500 µM (≈ 120 µg/mL); IC50 (HL-60): Not Active; IC50 (HeLa S3; hela s3): Not Active; MIC80 (Candida tropicalis [23]): 500 µM (≈ 120 µg/mL); MIC80 (Candida albicans [24]): 500 µM (≈ 120 µg/mL)
CC(=O)OCC1C=C(c2ccc(Br)cc2)C(=O)O1 (configuration not stated) | 3.9 (≈ 1.21 µg/mL) | 7.81 (≈ 2.43 µg/mL) | 0.98 (≈ 0.305 µg/mL) | 15.6 (≈ 4.86 µg/mL) | 7.81 (≈ 2.43 µg/mL) | 1.95 (≈ 0.607 µg/mL) | 3.9 (≈ 1.21 µg/mL) | 15.6 (≈ 4.86 µg/mL) | 7.81 (≈ 2.43 µg/mL) | 7.81 (≈ 2.43 µg/mL) | 7.81 (≈ 2.43 µg/mL) | 7.81 (≈ 2.43 µg/mL) | 7.81 (≈ 2.43 µg/mL) | 3.9 (≈ 1.21 µg/mL) | 3.9 (≈ 1.21 µg/mL) | 1.95 (≈ 0.607 µg/mL) | 7.81 (≈ 2.43 µg/mL) | 3.91 (≈ 1.22 µg/mL) | 0.49 (≈ 0.152 µg/mL) | 1.95 (≈ 0.607 µg/mL) | Stability [25]: < 3 h; Stability [26]: Stable; MIC80 [21]: 1.95 µM (≈ 0.607 µg/mL); MIC80 (Candida albicans [22]): 3.9 µM (≈ 1.21 µg/mL); MIC80 (Candida tropicalis [23]): 7.81 µM (≈ 2.43 µg/mL); MIC80 (Candida albicans [24]): 3.9 µM (≈ 1.21 µg/mL)
CCOCC1C=C(c2ccc(Br)cc2)C(=O)O1 (configuration not stated) | 125 (≈ 37.1 µg/mL) | 250 (≈ 74.3 µg/mL) | 62.5 (≈ 18.6 µg/mL) | 250 (≈ 74.3 µg/mL) | 250 (≈ 74.3 µg/mL) | 62.5 (≈ 18.6 µg/mL) | 250 (≈ 74.3 µg/mL) | 125 (≈ 37.1 µg/mL) | 125 (≈ 37.1 µg/mL) | 250 (≈ 74.3 µg/mL) | 250 (≈ 74.3 µg/mL) | 250 (≈ 74.3 µg/mL) | 125 (≈ 37.1 µg/mL) | 125 (≈ 37.1 µg/mL) | 15.6 (≈ 4.64 µg/mL) | 62.5 (≈ 18.6 µg/mL) | 250 (≈ 74.3 µg/mL) | 125 (≈ 37.1 µg/mL) | 31.2 (≈ 9.29 µg/mL) | 62.5 (≈ 18.6 µg/mL) | IC50 (CCRF-CEM; Homo sapiens, CCRF-CEM, 72 h, read-out: IC50): 9.82 µM; IC50 (L1210): Not Active; MIC80 [21]: 15.6 µM (≈ 4.64 µg/mL); MIC80 (Candida albicans [22]): 125 µM (≈ 37.1 µg/mL); IC50 (HL-60): Not Active; IC50 (HeLa S3; Homo sapiens, HeLa S3, 48 h, read-out: IC50): 1.94 µM; MIC80 (Candida tropicalis [23]): 250 µM (≈ 74.3 µg/mL); MIC80 (Candida albicans [24]): 125 µM (≈ 37.1 µg/mL)
